36 molecules from ChEMBL document CHEMBL4680290, “Design, synthesis and biological evaluation of novel chalcone-like compounds as potent and reversible pancreatic lipase inhibitors” (Bioorg Med Chem, 2021) can be followed below.

Broadly, the half-life is the time in which the quantity being followed falls by half. As usually defined, the IC50 is the concentration at which inhibition is half-maximal. Lower therefore signals greater potency. By Ki is commonly meant the equilibrium dissociation constant of an inhibitor or competing ligand from its target. High values mean lower affinity, low ones higher affinity.

Tested on in the first series: not listed separately
Nature of the series: Metabolic stability in artificial intestinal fluids assessed as half life at 100 uM by LC-UV method. The essentials: (§1)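 Artificial gastric or intestinal fluid (800 μL) prewarmed 3 min at 37 °C, then compound added to 100 μM final. Aliquots taken at 0, 0.5, 1, 2 and 4 h and quenched with equal volume of ice-cold acetonitrile. Half-life derived from remaining compound.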
On to `COc1cc(/C=C2\Cc3ccc(N(CCCCCCCCCCCCO)CCCCCCCCCCCCO)cc3C2=O)ccc1O`, for which the T1/2 was above 4 h.

Tested on in a further series: not listed separately
Nature of the series: Metabolic stability in human liver microsomes assessed as half life in Phase II metabolic system at 10 uM measured by LC-UV method. It counts as ADME, Microsome. The essentials: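 Phase II system of human liver preparations, compound at 10 μM final. Remaining compound measured by UFLC-UV on an ODS column (2.1 × 150 mm, 2.2 μm) at 40 °C and 0.4 mL/min, with an acetonitrile / water (0.2% formic acid) gradient, detection at 370 nm. Half-life reported.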
A general note: Liver microsomes are vesicles of endoplasmic reticulum, rich in cytochrome P450 enzymes.
For `COc1cc(/C=C2\Cc3ccc(N(CCCCCCCCCCCCO)CCCCCCCCCCCCO)cc3C2=O)ccc1O`, the half-life at 10 µM stood at 1.95 h.

On to `O=c1ccc2ccc(O)cc2o1` [UMBELLIFERONE], for which the half-life at 10 µM worked out at 0.258 h.

In a further series the target is T1, Pancreatic triacylglycerol lipase (Sus scrofa, UniProt P00591).
T1 sequence (P00591 whole entry): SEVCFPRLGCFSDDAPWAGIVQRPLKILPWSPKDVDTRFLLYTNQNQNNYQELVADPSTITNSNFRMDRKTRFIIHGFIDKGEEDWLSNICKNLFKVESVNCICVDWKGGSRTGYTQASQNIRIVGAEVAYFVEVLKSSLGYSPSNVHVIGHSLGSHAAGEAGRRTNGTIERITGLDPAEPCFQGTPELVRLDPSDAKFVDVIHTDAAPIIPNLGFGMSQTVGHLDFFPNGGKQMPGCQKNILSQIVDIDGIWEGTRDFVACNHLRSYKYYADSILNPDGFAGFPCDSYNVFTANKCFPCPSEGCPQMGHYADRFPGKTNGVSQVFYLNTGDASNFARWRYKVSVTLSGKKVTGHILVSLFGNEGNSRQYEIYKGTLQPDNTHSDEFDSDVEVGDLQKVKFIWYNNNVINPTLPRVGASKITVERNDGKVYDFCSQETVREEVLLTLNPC
In words: Inhibition of porcine pancreatic lipase preincubated for 10 mins followed by 4-MUO addition and measured at 60 sec interval for 40 mins by multi plate micro plate reader. The essentials:
(§2)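 Porcine pancreatic lipase (type II) at 0.01 mg/mL final in 0.1 M citrate phosphate buffer pH 7.4 with inhibitor at various concentrations, vortexed, preincubated 10 min at 37 °C. Reaction started with 4-MUO, and fluorescence of released 4-MU read on a microplate reader. IC50 obtained by nonlinear regression; mean ± SD of triplicates.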
Turning to `O=C1/C(=C/c2ccc(Cl)c(Cl)c2)Cc2ccc(O)cc21`, the IC50 is 75.4 µM.

In turn, `COc1cc(OC)c(OC)cc1/C=C1\Cc2ccc(O)cc2C1=O` came in with an IC50 of 35 µM.

`O=C1/C(=C/c2ccc(O)cc2)Cc2ccccc21` returned an IC50 of 14.9 µM.

Molecule `COc1cc(/C=C2\Cc3ccccc3C2=O)ccc1O` had an IC50 of 6.94 µM.

Consider `COc1cc(OC)c(/C=C2\Cc3ccc(O)cc3C2=O)c(OC)c1`, for which the IC50 turned out to be 20.7 µM.

Take `O=C1/C(=C/c2ccccc2Br)Cc2ccc(O)cc21`: the midpoint of inhibition, the IC50, lay at 28.9 µM.

`O=C1/C(=C/c2ccc(F)cc2)Cc2ccc(O)cc21` yielded an IC50 of 32.7 µM.

Take `COc1ccc2c(c1)C(=O)/C(=C/c1ccc(O)c(OC)c1)C2`: half-maximal inhibition (IC50) was put at 37.1 µM.

As to `COc1cc(/C=C2\Cc3ccc(NCCCCCCCCCCCCO)cc3C2=O)ccc1O`, it took 0.68 µM to reach half-maximal inhibition (IC50).

Take `C=CCCCCNc1ccc2c(c1)C(=O)/C(=C/c1ccc(O)c(OC)c1)C2`: the half-inhibitory concentration (IC50) amounted to 25.1 µM.

`C=CCCCCCCCCN(CCCCCCCCC=C)c1ccc2c(c1)C(=O)/C(=C/c1ccc(O)c(OC)c1)C2`: it took 0.58 µM to reach half-maximal inhibition (IC50).

Molecule `COc1cc(/C=C2\Cc3ccc(N4CCCCC4)cc3C2=O)ccc1O` displayed an IC50 of 3.32 µM.

`COc1cc(/C=C2\Cc3ccc(N)cc3C2=O)ccc1O` showed an IC50 of 12.4 µM.

As for `COc1ccc(/C=C2\Cc3ccc(O)cc3C2=O)c(OC)c1`, the midpoint of inhibition, the IC50, lay at 24.8 µM.

`COc1cc(/C=C2\Cc3ccc(NCCC(C)CCCC(C)C)cc3C2=O)ccc1O` (stereo unspecified) returned an IC50 of 2.52 µM.

The molecule `O=C1/C(=C/c2ccc(Br)cc2)Cc2ccc(O)cc21` showed a half-maximal inhibitory concentration (IC50) of 75.6 µM.

`COc1cc(/C=C2\Cc3ccc(N4CCCC4)cc3C2=O)ccc1O` registered an IC50 of 3.5 µM.

Turning to `C=CCCCCCCCCNc1ccc2c(c1)C(=O)/C(=C/c1ccc(O)c(OC)c1)C2`, the IC50 is 84.1 µM.

On to `CCCOc1ccc2c(c1)C(=O)/C(=C/c1ccc(O)c(OC)c1)C2`, for which the midpoint of inhibition, the IC50, lay at 2.54 µM.

Molecule `O=C(/C=C/c1ccccc1)c1ccccc1` [CHALCONE] showed an IC50 of 84.4 µM.

As to `COc1cc(/C=C2\Cc3ccc(N(CCC(C)CCCC(C)C)CCC(C)CCCC(C)C)cc3C2=O)ccc1O` (stereo unspecified), the IC50 stood at 0.83 µM.

Regarding `O=C1/C(=C/c2cccc(Br)c2)Cc2ccc(O)cc21`, the IC50 came to 14.8 µM.

Regarding `O=C1/C(=C/c2ccccc2F)Cc2ccc(O)cc21`, the concentration for half-maximal inhibition (IC50) is above 100 µM.

As for `COc1cc(/C=C2\Cc3ccc(O)cc3C2=O)ccc1O`, it took 10.4 µM to reach half-maximal inhibition (IC50).

Turning to `COc1cc(/C=C2\Cc3ccc(N(CCCCCCCCCCCCO)CCCCCCCCCCCCO)cc3C2=O)ccc1O`, the IC50 came out at 0.33 µM.

On to `COc1cc(/C=C2\Cc3ccc(O)cc3C2=O)cc(OC)c1OC`, for which inhibition was half-maximal at 14.8 µM (IC50).

In the case of `CCN(CC)c1ccc2c(c1)C(=O)/C(=C/c1ccc(O)c(OC)c1)C2`, the IC50 worked out at 1.69 µM.

In the case of `C=CCCCCN(CCCCC=C)c1ccc2c(c1)C(=O)/C(=C/c1ccc(O)c(OC)c1)C2`, the IC50 is 2.09 µM.

`O=C1/C(=C/c2ccc(O)cc2)Cc2ccc(O)cc21` returned a concentration for half-maximal inhibition (IC50) above 100 µM.

`COc1cc(/C=C2\Cc3ccc(OC(C)C)cc3C2=O)ccc1O` gave an IC50 of 8.61 µM.

As for `O=C1/C(=C/c2ccccc2Cl)Cc2ccc(O)cc21`, the IC50 was above 100 µM.

Tested on in another series: not listed separately
Nature of the series: Metabolic stability in artificial gastrointestinal fluids assessed as half life at 100 uM by LC-UV method. Summed up:
as §1
Turning to `COc1cc(/C=C2\Cc3ccc(N(CCCCCCCCCCCCO)CCCCCCCCCCCCO)cc3C2=O)ccc1O`, the T1/2 amounted to 3.89 h.

The target of another series is T1, Pancreatic triacylglycerol lipase. Nature of the series: Mixed type inhibition of porcine pancreatic lipase using 4MUO as substrate by Lineweaver-Burk plot analysis. Summed up: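 Kinetics of porcine pancreatic lipase with varied 4-MUO concentrations and increasing inhibitor doses, otherwise as in the standard assay (0.01 mg/mL enzyme, citrate phosphate pH 7.4, 37 °C, 4-MU fluorescence read-out). Inhibition mode and Ki taken from inhibition kinetic plots and Lineweaver-Burk plots, with a secondary plot of slopes. Nonlinear regression; mean ± SD of triplicates.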
Regarding `COc1cc(/C=C2\Cc3ccc(N(CCCCCCCCCCCCO)CCCCCCCCCCCCO)cc3C2=O)ccc1O`, the Ki was found to be 0.12 µM.

Target in the next series: not listed separately
Nature of the series: Inhibition of porcine pancreatic lipase type 2. Also on record: species or system Sus scrofa. Summed up:
as §2
`CC(C)=CCc1c(O)ccc(C(=O)/C=C/c2ccc(O)cc2)c1O` [ISOBAVACHALCONE] returned an IC50 of 3.3 µM.

On to `CC(C)=CCc1cc(C(=O)/C=C/c2ccc(O)cc2)c(O)cc1O` [BROUSSOCHALCONE B], for which the IC50 turned out to be 5.7 µM.

Molecule `CC(C)=CCc1c(O)ccc(C(=O)/C=C/c2ccc(O)cc2O)c1O` [MORACHALCONE A] displayed an IC50 of 6.2 µM.

In the case of `O=C1/C(=C/c2ccccc2)Cc2ccccc21`, the IC50 came to 22.5 µM.

Tested on in a further series: not listed separately
In words: Metabolic stability in human liver microsomes assessed as half life in Phase I metabolic system at 10 uM measured by LC-UV method. It counts as ADME, Microsome. The essentials:
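Phase I incubation with human liver preparations, compound or testosterone control at 10 μM final. Remaining compound quantified by LC-UV (ODS column, 40 °C, acetonitrile/0.2% formic acid water gradient, 0.4 mL/min, detection 370 nm) to give in vitro half-life.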
For `COc1cc(/C=C2\Cc3ccc(N(CCCCCCCCCCCCO)CCCCCCCCCCCCO)cc3C2=O)ccc1O`, the half-life at 10 µM came out at 3.68 h.
